This note sets out measurements from ChEMBL document CHEMBL4706672 (J Med Chem, 2021).

Active and inactive are the calls of the source. The calls are words filed in the database; no cut-off is given here.

Assay [1] addresses Protein cereblon/Nectin-1 (Homo sapiens) (UniProt Q96SW2+Q15223). As to the kind of experiment: Protac activity at CRBN/Nectin-1 in human BxPC-3 cells assessed as Nectin-1 degradation incubated for 16 hrs by proteomic analysis. It counts as cell-based. The method in brief: (§1)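 TMT 10plex proteomics. […] Samples (75 μg) were reduced with DTT, alkylated with 2-chloroacetamide, acetone-precipitated, trypsin-digested overnight at 37 °C and TMT-labeled for LC-MS/MS relative quantitation.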

Assay [2] in a line: Upregulation of AP-1 protein levels in human BxPC-3 cells incubated for 16 hrs by proteomic analysis. It counts as functional. In outline: (§2)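 BxPC-3 cells exposed 16 h in triplicate (control, PROTAC) or duplicate (other arms); lysed in RIPA at 4 °C, 75 μg protein per sample. Reduced with DTT (1 h, 55 °C), alkylated with 2-chloroacetamide, acetone-precipitated, trypsin-digested overnight at 37 °C, TMT 10plex labelled, relative quantitation by LC-tandem MS.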

In assay [3] the target is Protein cereblon/Laminin subunit beta-1 (Homo sapiens) (UniProt P07942+Q96SW2). As to the kind of experiment: Protac activity at CRBN/LAMB1 in human BxPC-3 cells assessed as LAMB1 degradation incubated for 16 hrs by proteomic analysis. The class given is cell-based. In outline: as §1
Protein cereblon/Laminin subunit beta-1 (Homo sapiens), sequence (P07942 whole entry, looked up): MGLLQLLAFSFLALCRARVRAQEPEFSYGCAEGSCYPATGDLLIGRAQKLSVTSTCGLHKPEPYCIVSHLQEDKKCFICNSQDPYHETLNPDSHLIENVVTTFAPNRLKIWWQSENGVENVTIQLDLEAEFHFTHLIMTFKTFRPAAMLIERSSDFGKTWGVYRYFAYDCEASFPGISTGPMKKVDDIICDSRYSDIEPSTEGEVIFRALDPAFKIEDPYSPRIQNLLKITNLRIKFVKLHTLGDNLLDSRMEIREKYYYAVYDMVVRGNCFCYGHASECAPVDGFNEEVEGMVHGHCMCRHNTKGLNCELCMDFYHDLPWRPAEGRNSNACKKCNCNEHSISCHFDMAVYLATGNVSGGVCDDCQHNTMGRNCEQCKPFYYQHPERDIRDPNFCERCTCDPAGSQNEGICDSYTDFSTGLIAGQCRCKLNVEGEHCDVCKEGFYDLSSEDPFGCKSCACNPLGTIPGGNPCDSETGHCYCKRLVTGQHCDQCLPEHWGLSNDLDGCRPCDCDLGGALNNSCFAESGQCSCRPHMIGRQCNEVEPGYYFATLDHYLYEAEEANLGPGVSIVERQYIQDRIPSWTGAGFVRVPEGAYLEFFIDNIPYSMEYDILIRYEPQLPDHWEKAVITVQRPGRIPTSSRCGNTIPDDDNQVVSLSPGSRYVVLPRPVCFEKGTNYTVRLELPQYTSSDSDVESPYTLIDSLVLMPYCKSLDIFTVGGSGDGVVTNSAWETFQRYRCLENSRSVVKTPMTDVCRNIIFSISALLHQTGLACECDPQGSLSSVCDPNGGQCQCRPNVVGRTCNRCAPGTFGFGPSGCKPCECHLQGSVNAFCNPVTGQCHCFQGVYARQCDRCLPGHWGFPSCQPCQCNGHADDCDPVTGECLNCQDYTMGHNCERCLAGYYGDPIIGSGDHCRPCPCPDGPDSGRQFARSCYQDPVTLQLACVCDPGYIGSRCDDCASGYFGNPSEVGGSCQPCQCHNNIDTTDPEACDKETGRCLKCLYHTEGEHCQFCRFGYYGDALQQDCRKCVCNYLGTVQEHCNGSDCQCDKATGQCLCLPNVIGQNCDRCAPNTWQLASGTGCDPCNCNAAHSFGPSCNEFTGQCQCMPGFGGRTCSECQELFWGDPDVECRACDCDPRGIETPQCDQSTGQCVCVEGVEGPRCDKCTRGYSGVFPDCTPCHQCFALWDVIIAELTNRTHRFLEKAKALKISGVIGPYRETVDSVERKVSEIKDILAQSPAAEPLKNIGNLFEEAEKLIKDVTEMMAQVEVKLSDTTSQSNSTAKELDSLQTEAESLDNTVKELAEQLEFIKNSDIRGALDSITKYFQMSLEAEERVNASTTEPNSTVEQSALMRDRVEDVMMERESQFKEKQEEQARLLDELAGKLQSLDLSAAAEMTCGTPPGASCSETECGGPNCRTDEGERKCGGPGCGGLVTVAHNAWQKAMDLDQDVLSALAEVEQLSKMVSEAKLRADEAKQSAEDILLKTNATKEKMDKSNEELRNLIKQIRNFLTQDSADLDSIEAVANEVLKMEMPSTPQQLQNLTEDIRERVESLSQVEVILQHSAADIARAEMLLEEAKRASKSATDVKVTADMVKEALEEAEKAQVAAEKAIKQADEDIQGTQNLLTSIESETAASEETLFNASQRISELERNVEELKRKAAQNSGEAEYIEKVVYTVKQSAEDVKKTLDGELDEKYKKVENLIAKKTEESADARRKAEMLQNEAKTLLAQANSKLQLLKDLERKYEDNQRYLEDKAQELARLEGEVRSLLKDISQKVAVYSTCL
Protein cereblon/Laminin subunit beta-1 (Homo sapiens), sequence (Q96SW2 whole entry, looked up): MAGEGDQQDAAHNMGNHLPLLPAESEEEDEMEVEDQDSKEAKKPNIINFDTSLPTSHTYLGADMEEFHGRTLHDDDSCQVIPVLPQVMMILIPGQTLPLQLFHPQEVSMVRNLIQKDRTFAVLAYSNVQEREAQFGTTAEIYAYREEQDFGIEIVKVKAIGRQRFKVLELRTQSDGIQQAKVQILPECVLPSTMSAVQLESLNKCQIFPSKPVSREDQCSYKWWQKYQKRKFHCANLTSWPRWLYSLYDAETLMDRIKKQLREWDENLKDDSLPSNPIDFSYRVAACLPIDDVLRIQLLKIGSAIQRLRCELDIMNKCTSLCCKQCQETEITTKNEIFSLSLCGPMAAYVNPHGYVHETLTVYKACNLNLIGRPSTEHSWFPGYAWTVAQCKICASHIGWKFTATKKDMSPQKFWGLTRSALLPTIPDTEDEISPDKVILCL
Assay [4] can be described thus: Upregulation of EPHB3 protein levels in human BxPC-3 cells incubated for 16 hrs by proteomic analysis. The class given is functional. The method in brief:
as §2

Assay [5] concerns the target Protein cereblon/Melanoma-associated antigen D1 (Homo sapiens) (UniProt Q96SW2+Q9Y5V3). The assay is described as follows: Protac activity at CRBN/MAGED1 in human BxPC-3 cells assessed as MAGED1 degradation incubated for 16 hrs by proteomic analysis. The class given is cell-based. In outline: as §1
The subject of assay [6] is BXPC-3. As to the kind of experiment: Reduction in NQO1 expression in human BxPC-3 cells at 2 to 6 uM incubated for 16 hrs in presence of protein synthesis inhibitor cycloheximide by western blot analysis. Particulars: dose 2-6 µM. (In western blotting, separated proteins are transferred to a membrane and probed.)
In assay [7] the target is T1, Protein cereblon/E3 ubiquitin-protein ligase ZFP91 (Homo sapiens, UniProt Q96SW2+Q96JP5). The assay is described as follows: Protac activity at CRBN/ZFP91 in human BxPC-3 cells assessed as induction of ZF91 degradation incubated for 24 hrs by western blot analysis. The class given is cell-based. In outline: (§3)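 BxPC-3 cells treated for 4, 16 or 24 h across a concentration series. ZFP91 immunoblotted against GAPDH; bands quantified by densitometry, DC50 calculated from dose-response curves of the densitometry.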
Target sequence in this assay (Q96SW2 whole entry): as the sequence (Q96SW2 whole entry, looked up) above
Target sequence in this assay (Q96JP5 whole entry): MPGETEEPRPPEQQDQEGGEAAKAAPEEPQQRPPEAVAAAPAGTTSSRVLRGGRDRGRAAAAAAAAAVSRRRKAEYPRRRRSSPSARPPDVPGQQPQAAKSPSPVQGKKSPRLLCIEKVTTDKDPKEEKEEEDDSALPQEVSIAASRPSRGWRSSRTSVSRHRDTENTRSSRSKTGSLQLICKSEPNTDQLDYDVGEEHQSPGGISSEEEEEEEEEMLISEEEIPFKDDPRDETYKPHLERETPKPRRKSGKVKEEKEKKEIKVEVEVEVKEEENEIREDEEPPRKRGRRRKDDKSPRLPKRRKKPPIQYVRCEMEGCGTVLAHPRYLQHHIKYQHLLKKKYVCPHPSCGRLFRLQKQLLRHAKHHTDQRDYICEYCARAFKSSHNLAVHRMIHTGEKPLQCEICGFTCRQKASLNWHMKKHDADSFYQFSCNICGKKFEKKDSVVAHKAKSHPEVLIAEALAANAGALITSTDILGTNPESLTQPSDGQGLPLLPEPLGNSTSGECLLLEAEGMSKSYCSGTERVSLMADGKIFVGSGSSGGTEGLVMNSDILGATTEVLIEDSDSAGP

Assay [8] has as its target Protein cereblon/Desmoplakin (Homo sapiens) (UniProt Q96SW2+P15924). The assay is described as follows: Protac activity at CRBN/DSP in human BxPC-3 cells assessed as DSP degradation incubated for 16 hrs by proteomic analysis. It counts as cell-based. In outline: as §1
The target of assay [9] is T1, Protein cereblon/E3 ubiquitin-protein ligase ZFP91. The assay is described as follows: Protac activity at CRBN/ZFP91 in human BxPC-3 cells assessed as induction of ZF91 degradation incubated for 4 hrs by western blot analysis. It counts as cell-based. In outline:
as §3
Target sequence in this assay (Q96JP5 2-570 partner limits assumed): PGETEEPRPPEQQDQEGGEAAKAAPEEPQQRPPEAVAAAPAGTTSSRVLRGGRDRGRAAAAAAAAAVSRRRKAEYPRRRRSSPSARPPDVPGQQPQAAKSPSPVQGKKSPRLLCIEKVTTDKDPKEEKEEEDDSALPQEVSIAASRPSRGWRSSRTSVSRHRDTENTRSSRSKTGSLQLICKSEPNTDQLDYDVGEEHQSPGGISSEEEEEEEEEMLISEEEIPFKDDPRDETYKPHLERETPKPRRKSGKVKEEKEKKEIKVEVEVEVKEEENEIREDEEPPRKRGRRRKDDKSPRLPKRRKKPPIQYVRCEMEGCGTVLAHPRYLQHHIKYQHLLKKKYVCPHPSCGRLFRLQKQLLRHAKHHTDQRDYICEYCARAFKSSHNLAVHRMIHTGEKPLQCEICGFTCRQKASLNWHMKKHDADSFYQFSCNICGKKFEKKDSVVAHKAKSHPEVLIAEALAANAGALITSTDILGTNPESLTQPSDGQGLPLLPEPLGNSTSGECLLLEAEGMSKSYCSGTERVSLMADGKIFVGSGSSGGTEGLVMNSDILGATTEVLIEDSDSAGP
Target sequence in this assay (Q96SW2 whole entry): as the sequence (Q96SW2 whole entry, looked up) above

The target in assay [10] is Protein cereblon/Ubiquitin carboxyl-terminal hydrolase 8 (Homo sapiens) (UniProt P40818+Q96SW2). As to the kind of experiment: Protac activity at CRBN/USP8 in human BxPC-3 cells assessed as USP8 degradation incubated for 16 hrs by proteomic analysis. The class given is cell-based. In outline: as §2
Protein cereblon/Ubiquitin carboxyl-terminal hydrolase 8 (Homo sapiens), sequence (P40818 whole entry, looked up): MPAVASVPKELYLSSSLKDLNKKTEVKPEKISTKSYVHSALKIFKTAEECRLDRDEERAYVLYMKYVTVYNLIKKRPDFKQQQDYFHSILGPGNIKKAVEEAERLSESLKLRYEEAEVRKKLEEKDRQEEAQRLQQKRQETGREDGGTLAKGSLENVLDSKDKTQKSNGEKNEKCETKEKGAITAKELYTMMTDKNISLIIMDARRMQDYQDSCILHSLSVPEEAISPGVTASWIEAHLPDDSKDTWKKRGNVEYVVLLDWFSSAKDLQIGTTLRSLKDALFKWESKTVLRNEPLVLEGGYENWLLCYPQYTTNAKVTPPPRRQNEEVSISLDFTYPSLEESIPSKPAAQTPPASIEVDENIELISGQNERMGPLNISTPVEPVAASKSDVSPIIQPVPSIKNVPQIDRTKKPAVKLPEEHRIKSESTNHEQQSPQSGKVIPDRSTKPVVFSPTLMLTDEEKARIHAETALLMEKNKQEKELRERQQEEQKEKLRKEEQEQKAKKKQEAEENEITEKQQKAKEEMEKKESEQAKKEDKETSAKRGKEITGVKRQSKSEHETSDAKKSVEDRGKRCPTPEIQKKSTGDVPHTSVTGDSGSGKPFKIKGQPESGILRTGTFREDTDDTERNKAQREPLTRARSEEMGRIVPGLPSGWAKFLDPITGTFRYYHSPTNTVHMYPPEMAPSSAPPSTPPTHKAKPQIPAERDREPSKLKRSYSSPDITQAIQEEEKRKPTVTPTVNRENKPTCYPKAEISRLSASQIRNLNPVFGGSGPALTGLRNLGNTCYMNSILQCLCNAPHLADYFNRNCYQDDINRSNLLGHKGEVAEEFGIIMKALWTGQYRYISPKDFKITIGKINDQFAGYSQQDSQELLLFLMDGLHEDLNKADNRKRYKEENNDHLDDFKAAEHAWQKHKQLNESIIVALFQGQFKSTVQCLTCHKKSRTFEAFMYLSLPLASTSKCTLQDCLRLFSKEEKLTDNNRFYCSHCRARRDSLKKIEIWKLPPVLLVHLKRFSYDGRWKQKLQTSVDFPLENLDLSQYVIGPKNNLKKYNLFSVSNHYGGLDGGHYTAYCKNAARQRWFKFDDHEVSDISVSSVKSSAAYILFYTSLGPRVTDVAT
Protein cereblon/Ubiquitin carboxyl-terminal hydrolase 8 (Homo sapiens), sequence (Q96SW2 whole entry, looked up): as the sequence (Q96SW2 whole entry, looked up) above
Assay [11] addresses Protein cereblon/Serine/threonine-protein kinase PLK1 (Homo sapiens) (UniProt P53350+Q96SW2). The assay is described as follows: Protac activity at CRBN/PLK1 in human BxPC-3 cells assessed as PKL1 degradation incubated for 16 hrs by proteomic analysis. The class given is cell-based. In outline: as §1
For assay [12], the system named is BXPC-3. As to the kind of experiment: Antiproliferative activity against human BxPC-3 cells harboring ZFP91siRNA assessed as reduction in cell viability incubated for 48 hrs by MTT assay. The class given is functional, cell-based. Particulars: BXPC-3, 48 h. In outline:
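BxPC-3 cells were transfected with ZFP91 siRNA or scrambled control siRNA using Lipofectamine RNAiMAX in Opti-MEM, 5 pmol siRNA per complex. Compound was added together with the siRNA complex.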

For assay [13], the target named is Protein cereblon/Adhesion G-protein coupled receptor G1 (Homo sapiens) (UniProt Q96SW2+Q9Y653). As to the kind of experiment: Protac activity at CRBN/ADGRG1 in human BxPC-3 cells assessed as ADGRG1 degradation incubated for 16 hrs by proteomic analysis. The class given is cell-based. The method in brief:
as §1

In assay [14] the target is Protein cereblon/Histone-lysine N-methyltransferase PRDM16 (Homo sapiens) (UniProt Q96SW2+Q9HAZ2). The assay is described as follows: Protac activity at CRBN/PRDM16 in human BxPC-3 cells assessed as PRDM16 degradation incubated for 16 hrs by proteomic analysis. It counts as cell-based. The method in brief:
as §1

The target in assay [15] is T1, Protein cereblon/E3 ubiquitin-protein ligase ZFP91. The assay is described as follows: Protac activity at CRBN/ZFP91 in human BxPC-3 cells assessed as induction of ZF91 degradation incubated for 16 hrs by western blot analysis. The class given is cell-based. In outline:
as §3
Target sequence in this assay (Q96SW2 whole entry): as the sequence (Q96SW2 whole entry, looked up) above
Target sequence in this assay (Q96JP5 whole entry): as the sequence (Q96JP5 whole entry) above

Assay [16] concerns the target Protein cereblon/E3 ubiquitin-protein ligase SHPRH (Homo sapiens) (UniProt Q96SW2+Q149N8). The assay is described as follows: Protac activity at CRBN/SHPRH in human BxPC-3 cells assessed as SHPRH degradation incubated for 16 hrs by proteomic analysis. It counts as cell-based. The method in brief:
as §1

The test system of assay [17] is MIA PaCa-2. The assay is described as follows: Antiproliferative activity against human MIA PaCa-2 cells assessed as reduction in cell viability incubated for 3 days by MTT assay. The class given is functional, cell-based. The following applies: MIA PaCa-2, 72 h. In outline:
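MTT assay. Cells were seeded at 3000–6000/well and incubated overnight, then exposed to compound or DMSO vehicle for 3 days in RPMI-1640 or DMEM with 10% FBS at 37 °C, 5% CO2. MTT (3 mg/ml) was added for 3 h at 37 °C, formazan was dissolved in DMSO and absorbance read at 570 nm. IC50 from three independent experiments, mean ± SD.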
Background: Tetrazolium assays rely on reduction of a dye to a coloured formazan, in cell work by metabolically active cells.

Assay [18] has as its system MIA PaCa-2. As to the kind of experiment: Effect on NQO1 expression in human MIA PaCa-2 cells at […] to 1 uM incubated for 16 hrs by western blot analysis. The class given is functional, cell-based. Particulars: dose 0.5-1 µM. In outline: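 Cells were seeded in 6-well plates (BxPC-3 500 × 10^3, MIA PaCa-2 200 × 10^3 cells/well) and exposed to compound for 16 h. Lysis was at 4 °C by sonication in Tris/NaCl/Triton/SDS buffer, pH 7.4, with protease and phosphatase inhibitors. Lysates were run on SDS-PAGE, transferred to PVDF and probed for STAT3, pSTAT3 and NQO1 with GAPDH as loading control. Immunoblots were imaged on an Odyssey system.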

Assay [19] in a line: Upregulation of BACH1 protein levels in human BxPC-3 cells incubated for 16 hrs by proteomic analysis. The class given is functional. In outline: as §2
Assay [20] deals with Protein cereblon/Signal transducer and activator of transcription 3 (Homo sapiens, UniProt P40763+Q96SW2). The assay is described as follows: Protac activity at CRBN/STAT3 in human BxPC-3 cells assessed as decrease in STAT3 expression level at 5 uM after 16 hrs by western blot analysis. It counts as cell-based. The method in brief: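 BxPC-3 cells seeded at 500 × 10^3 per well in 6-well plates, treated 16 h. Sonication lysis at 4 °C in Tris/NaCl/Triton/SDS buffer pH 7.4 with protease and phosphatase inhibitors, BCA protein assay, SDS-PAGE, PVDF transfer. Probed for STAT3, pSTAT3 and NQO1 with GAPDH loading control; fluorescent secondary detection.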

The test system of assay [21] is HEK293. The assay is described as follows: Antiproliferative activity against human HEK293 cells assessed as reduction in cell viability incubated for 24 hrs by MTT assay. The class given is functional, cell-based. Particulars: HEK293, 24 h. The method in brief:
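HEK-293 cells were treated with compound for 24 h, in parallel with the luciferase reporter assay. Viability was read by MTT absorbance at 570 nm, and IC50 was taken from three independent experiments.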

As usually defined, the DC50 is the concentration giving 50% degradation. By IC50 is commonly meant the concentration that gives 50% inhibition.

As to `O=C1CCC(N2C(=O)c3cccc(NCCCCCC4CCN(CCNC(=O)c5cc6c(o5)C(=O)c5ccccc5C6=O)CC4)c3C2=O)C(=O)N1` (stereo unspecified), the log2FC in [1] is -0.63; in [2], 1.58; in assay [3], -0.67; in assay [4], 0.65; in [5] it was -0.9; in assay [8], -0.7. For the same compound, the log2FC was -0.59 in [10]; -1.25 in [11]; -0.69 in assay [13]; -0.6 in [14]; -0.74 in [16]; 0.6 in assay [19]. The result in assay [6], in [9] and in assay [18] was inactive. Also, the DC50 in assay [7] was 60 nM; in assay [15], 80 nM. The IC50 is 1200 nM in assay [12], 1000 nM in assay [17] and 8700 nM in [21]. In assay [20], the result was Active.
